Results published in ChEMBL document CHEMBL3616436, “Synthesis, cytotoxicity and antimicrobial activity of thiourea derivatives incorporating 3-(trifluoromethyl)phenyl moiety” (Eur J Med Chem, 2015).

Experiments:
HaCaT = assay: Cytotoxicity against human HaCaT cells assessed as cell mortality at 16 uM after 24 hrs by LDH release assay relative to control; format: cell-based
How it was run: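 HaCaT cells in DMEM with 2% FBS exposed 24 h to 16 µM compound; LDH released into supernatant measured with commercial kit at 490 nm; % release = (test − untreated low control)/(10% Triton X-100 high control − low control) × 100; three independent experiments in triplicate.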

[1] = tested on: Staphylococcus epidermidis; assay: Inhibition of biofilm formation in Staphylococcus epidermidis ATCC 12228 at 8 ug/ml after 24 hrs using MTT staining by spectrophotometer analysis; format: functional; conditions: ATCC 12228, 24 h
How it was run: (§1)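 Methicillin-resistant hospital isolates or ATCC strains of S. epidermidis were grown overnight in tryptone soy broth with 0.5% glucose. Inoculum of 10^7 CFU/mL was mixed 1:1 with compound in TSB-glucose and incubated 24 h at 37 °C. Non-adherent cells were washed off with PBS, and wells were stained with MTT (0.5% in PBS) for 2 h at 37 °C. Stain was solubilized in DMSO/glycine buffer and read at A554. Inhibition is relative to drug-free control; quadruplicates.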

[2] = tested on: Staphylococcus epidermidis; assay: Inhibition of biofilm formation in Staphylococcus epidermidis ATCC 35984 at 8 ug/ml after 24 hrs using MTT staining by spectrophotometer analysis; format: functional; conditions: ATCC 35984, 24 h; how it was run: as §1

## Fc1ccc(NC(=S)Nc2cccc(C(F)(F)F)c2)cc1Cl
HaCaT
  Activity: 8%
[1]
  inhibition at 8 µg/mL: 40%
[2]
  inhibition at 8 µg/mL: 40%

## FC(F)(F)c1cccc(NC(=S)Nc2cccc(Br)c2)c1
HaCaT
  Activity: 0%
